Measured values as given in ChEMBL document CHEMBL1139420, “Antibacterial profile against drug-resistant Staphylococcus epidermidis clinical strain and structure-activity relationship studies of 1H-pyrazolo[3,4-b]pyridine and thieno[2,3-b]pyridine derivatives” (Bioorg Med Chem, 2008).
Values after ≈ are worked out from the molar mass of the structure shown. Active and inactive are the calls of the source. No cut-off for these calls is given here.

How the values were obtained:
[1] = test system: Staphylococcus epidermidis; assay: Antibacterial activity against drug-resistant Staphylococcus epidermidis clinical isolate after 24 hrs by macro-dilution broth method; type: functional
[2] = Cytotoxicity against human PBMC assessed as cell viability at 700 uM after 3 to 5 days by XTT method; type: cell-based; conditions: PBMC (peripheral blood mononuclear cells), read-out: Activity
In short: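 Human PBMCs from healthy donors isolated by density gradient from buffy coats, kept in RPMI 1640 with 10% heat-inactivated FBS, penicillin, streptomycin, 2 mM glutamine, 10 mM Hepes; stimulated 2–3 days with 5 µg/mL PHA, then kept with 5 U/mL IL-2. Compound at 700 µM, 5% CO2, 37 °C; XTT added, OD 450 nm after 2 h; duplicate, at least three times.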

[3] = test system: Acinetobacter calcoaceticus; assay: Antibacterial activity against drug-resistant Acinetobacter calcoaceticus clinical isolate assessed as inhibition zone diameter after 24 hrs by antibacterial susceptibility test; type: functional, organism-based
[4] = test system: Proteus mirabilis; assay: Antibacterial activity against drug-resistant Proteus mirabilis clinical isolate assessed as inhibition zone diameter after 24 hrs by antibacterial susceptibility test; type: functional, organism-based
[5] = test system: Escherichia coli; assay: Antibacterial activity against drug-resistant Escherichia coli clinical isolate assessed as inhibition zone diameter after 24 hrs by antibacterial susceptibility test; type: functional, organism-based
[6] = test system: Enterococcus faecalis; assay: Antibacterial activity against drug-resistant Enterococcus faecalis clinical isolate assessed as inhibition zone diameter after 24 hrs by antibacterial susceptibility test; type: functional, organism-based
[7] = test system: Staphylococcus epidermidis; assay: Antibacterial activity against drug-resistant Staphylococcus epidermidis clinical isolate assessed as inhibition zone diameter after 24 hrs by antibacterial susceptibility test; type: functional
[8] = test system: Staphylococcus epidermidis; assay: Antibacterial activity against drug-resistant Staphylococcus epidermidis clinical isolate at 10 times MIC; type: functional, organism-based
In short: (§1)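 Growth-curve assay on fluoro-substituted derivatives (ortho-, meta-, para-F). Logarithmic-phase cultures incubated with compound at 1× and 10× MIC and at 5 mg/mL. Optical density at 560 nm monitored over 6 h and expressed as growth (%) relative to untreated control.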

[9] = test system: Pseudomonas aeruginosa; assay: Antibacterial activity against drug-resistant Pseudomonas aeruginosa clinical isolate assessed as inhibition zone diameter after 24 hrs by antibacterial susceptibility test; type: functional, organism-based
[10] = test system: Enterobacter cloacae; assay: Antibacterial activity against drug-resistant Enterobacter cloacae clinical isolate assessed as inhibition zone diameter after 24 hrs by antibacterial susceptibility test; type: functional, organism-based
[11] = test system: Staphylococcus epidermidis; assay: Antibacterial activity against drug-resistant Staphylococcus epidermidis clinical isolate at 16 ug/ml; type: functional, organism-based
[12] = test system: Serratia marcescens; assay: Antibacterial activity against drug-resistant Serratia marcescens clinical isolate assessed as inhibition zone diameter after 24 hrs by antibacterial susceptibility test; type: functional, organism-based
[13] = test system: Klebsiella pneumoniae; assay: Antibacterial activity against drug-resistant Klebsiella pneumoniae clinical isolate assessed as inhibition zone diameter after 24 hrs by antibacterial susceptibility test; type: functional, organism-based
[14] = test system: Staphylococcus epidermidis; assay: Antibacterial activity against drug-resistant Staphylococcus epidermidis clinical isolate at 5 mg/ml; type: functional, organism-based; in short: as §1

Row | Compound | MIC [1] [µg/mL] | viability at 700 µM [2] [%] | Activity [3] | Activity [4] | Activity [5] | Activity [6] | inhibition zone (IZ) [7] [mm] | Activity [8] | Activity [9] | Activity [10] | Activity [11] | Activity [12] | Activity [13] | Activity [14]
1 | O=C(O)c1cnc2c(cnn2-c2ccccc2)c1Nc1cccc(F)c1 | 16 (≈ 45.9 µM) | 100 | inactive | inactive | inactive | inactive | 20 | Active | inactive | inactive | Active | inactive | inactive | –
2 | Cc1cccc(Nc2c(C(=O)O)cnc3c2cnn3-c2ccccc2)c1 | 64 (≈ 186 µM) | 100 | inactive | inactive | inactive | inactive | 16 | – | inactive | inactive | – | inactive | inactive | –
3 | O=C(O)c1cnc2c(cnn2-c2ccccc2)c1Nc1ccc(F)cc1 | – | 100 | inactive | inactive | inactive | inactive | 0 | – | inactive | inactive | – | inactive | inactive | inactive
4 | O=C(O)c1cnc2c(cnn2-c2ccccc2)c1Nc1cccc(Br)c1 | 16 (≈ 39.1 µM) | 100 | inactive | inactive | inactive | inactive | 17 | – | inactive | inactive | – | inactive | inactive | –
5 | O=C(O)c1cnc2c(cnn2-c2ccccc2)c1Nc1cccc(Cl)c1 | 16 (≈ 43.9 µM) | 100 | inactive | inactive | inactive | inactive | 17 | – | inactive | inactive | – | inactive | inactive | –
6 | COc1cccc(Nc2c(C(=O)O)cnc3c2cnn3-c2ccccc2)c1 | 16 (≈ 44.4 µM) | 100 | inactive | inactive | inactive | inactive | 15 | – | inactive | inactive | – | inactive | inactive | –
7 | O=C(O)c1cnc2c(cnn2-c2ccccc2)c1Nc1ccccc1F | – | – | – | – | – | – | – | – | – | – | – | – | – | inactive
8 | O=C(O)c1cnc2c(cnn2-c2ccccc2)c1Nc1ccc([N+](=O)[O-])cc1 | – | 88 | inactive | inactive | inactive | inactive | 0 | – | inactive | inactive | – | inactive | inactive | –
9 | O=C(O)c1cnc2c(cnn2-c2ccccc2)c1Nc1ccc(Cl)cc1 | – | 100 | inactive | inactive | inactive | inactive | 0 | – | inactive | inactive | – | inactive | inactive | –
